Consider 6 substances from PMC11375721 (ACS Omega, 2024).

One data set addresses PD-L1 (Homo sapiens, UniProt Q9NZQ7). The experiment in a line: Saturation binding on A549-PDL1 cells. The note with it: 37 °C, 1 h. Summed up: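 Antibody-TCO was ligated with [18F]Tz in PBS (pH 7) at room temperature, and the purified conjugate was added at 0.08–10 nM to A549-PDL1 cells (2 × 10^5/well) for 1 h at 37 °C. Nonspecific binding used 100-fold excess unlabeled antibody added 1 h beforehand. Cell-bound activity was γ-counted. Each condition was run in triplicate, and Kd came from one-site specific-binding nonlinear regression.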

The subject of another data set is A549-PDL1 cells. The experiment in a line: Cellular uptake and internalization. It is filed as cell-based. Summed up: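 A549 cells stably transfected with PD-L1 by lentiviral infection, grown in RPMI-1640 with 15% FBS at 37 °C, 5% CO2. Cells were incubated with in vitro ligated [18F]Tz-TCO-antibody for 30, 60, 120 and 180 min at 37 °C, then washed twice in ice-cold PBS. Surface activity was stripped with glycine HCl (1 mol/L, pH 2.2) for 10 min at 37 °C. The lysate gave the internalized fraction; washes plus lysate gave total uptake, γ-counted. Three experiments, each in triplicate.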

Data set [1] can be described thus: Estimated human dosimetry. Summed up:
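Male nude mice bearing A549-PDL1 xenografts were imaged by micro-PET/CT under 2–3% isoflurane on a heating pad, with OSEM reconstruction and %ID/g quantification. Pretargeted arm: atezolizumab-TCO 300 μg i.v., then 48 h later the 18F-tetrazine (3.7 MBq) i.v. Direct arm: [18F]Tz-TCO-atezolizumab 7.4 MBq/mouse i.v., imaged at 1, 2, 4, 6 and 8 h. Mouse data were extrapolated to human organ doses.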

For data set [2], the system named is A549-PDL1 xenografts. The experiment in a line: In vivo pretargeting biodistribution. More on the design: species or system mice. The note with it: 1 h after [^18F]PEG12-Tz; for A549-PDL1 tumor uptake / blood uptake / bone uptake / brain uptake / gall bladder uptake / heart uptake / intestine uptake / kidney uptake / liver uptake / lung uptake / muscle uptake / spleen uptake / stomach uptake / tumor/blood / tumor/muscle: n = 3; for tumor/blood / tumor/muscle: biodistribution. Summed up:
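Male BALB/c nude mice (4–6 weeks, 13–18 g) received 5 × 10^6 A549-PDL1 and A549 cells in PBS subcutaneously behind the right armpit and were used once tumors reached 5–10 mm. Durvalumab-TCO or atezolizumab-TCO (300 μg in 150 μL PBS) was given i.v. by tail vein. After 24, 48 or 72 h, [18F]PEG12-Tz (1.85 MBq) was given i.v. Mice were killed 1 h later, and organs were weighed, γ-counted and expressed as %ID/g; n = 3. Controls: radioligand alone; blocking by co-injection of 50-fold molar excess atezolizumab plus 50 μg unlabeled tetrazine.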

For data set [3], the system named is A549-PDL1 xenografts. The experiment in a line: Pretargeted micro-PET/CT imaging. The note with it: for A549-PDL1 tumor uptake (PET): 1 h postinjection of [^18F]PEG12-Tz. It is filed as in vivo, mice.

Where only a bound is given, the exact number is not on record here.

PD-L1, sequence (Q9NZQ7 19-290): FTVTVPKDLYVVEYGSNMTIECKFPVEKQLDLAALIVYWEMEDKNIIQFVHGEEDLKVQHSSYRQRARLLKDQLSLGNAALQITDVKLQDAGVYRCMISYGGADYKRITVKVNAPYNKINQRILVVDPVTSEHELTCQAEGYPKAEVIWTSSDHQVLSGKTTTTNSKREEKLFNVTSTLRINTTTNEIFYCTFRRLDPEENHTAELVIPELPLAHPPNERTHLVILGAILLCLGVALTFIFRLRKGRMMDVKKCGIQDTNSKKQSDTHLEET

Regarding “[^18F]Tz-TCO-atezolizumab: in vitro ligation product of [^18F]Tz with atezolizumab-TCO, directly labeled radioimmunoconjugate”, the dissociation constant (Kd) (commonly the concentration at which binding is half-saturated) in the data set with PD-L1 stood at 1.38 nM. Besides, in the data set on A549-PDL1 cells (30 min), the cellular uptake was 3.76 % ID/10^6 cells. In the data set with A549-PDL1 cells (180 min), this substance yielded a cellular uptake of 9.85 % ID/10^6 cells and an internalization rate of 98.1%.
In the data set with PD-L1, “[^18F]Tz-TCO-durvalumab: in vitro ligation product of [^18F]Tz with durvalumab-TCO” gave a Kd of 2.39 nM. The substance also gave a cellular uptake in the data set with A549-PDL1 cells (30 min) of 5.13 % ID/10^6 cells. In the data set with A549-PDL1 cells (180 min), this substance showed a cellular uptake of 8.40 % ID/10^6 cells and an internalization rate of 73.2%.
As to “atezolizumab pretargeted: pretargeting pair: atezolizumab-TCO injected first, [^18F]PEG12-Tz 24-72 h later, ligated in vivo”, the “lowering of total effective dose versus [^18F]Tz-TCO-atezolizumab” value in data set [1] (estimated human) was “over 7.5 fold”. The “effective internal radiation dose” value in data set [1] (for men, as printed in main text) is given as 1.15 × 10^–3 μSv/MBq. Also, in the data set on A549-PDL1 xenografts [2] (24 h after antibody-TCO 300 μg), the A549-PDL1 tumor uptake is on record as 1.16 ± 0.06 % ID/g, the blood uptake came out at 1.72 ± 0.09 % ID/g, the bone uptake is given as 0.38 ± 0.07 % ID/g and the brain uptake is reported as 0.06 ± 0.01 % ID/g. In the data set with A549-PDL1 xenografts [2] (24 h after antibody-TCO 300 μg), the gall bladder uptake is 0.94 ± 0.11 % ID/g, the heart uptake is on record as 0.93 ± 0.05 % ID/g, the intestine uptake is reported as 0.51 ± 0.12 % ID/g and the kidney uptake is recorded as 2.04 ± 0.09 % ID/g. In the data set on A549-PDL1 xenografts [2] (24 h after antibody-TCO 300 μg), this substance yielded a liver uptake of 0.87 ± 0.08 % ID/g, a lung uptake of 1.78 ± 0.34 % ID/g, a muscle uptake of 0.26 ± 0.04 % ID/g and a spleen uptake of 0.71 ± 0.04 % ID/g. The same substance showed a stomach uptake in the data set on A549-PDL1 xenografts [2] (24 h after antibody-TCO 300 μg) of 0.40 ± 0.16 % ID/g. Further, in the data set on A549-PDL1 xenografts [2] (48 h after antibody-TCO 300 μg), the A549-PDL1 tumor uptake stood at 1.65 ± 0.29 % ID/g, the blood uptake worked out at 1.86 ± 0.15 % ID/g, the bone uptake is listed as 0.28 ± 0.02 % ID/g and the brain uptake was found to be 0.05 ± 0.01 % ID/g. Besides, in the data set with A549-PDL1 xenografts [2] (48 h after antibody-TCO 300 μg), the gall bladder uptake amounted to 0.94 ± 0.24 % ID/g, the heart uptake was 1.02 ± 0.14 % ID/g, the intestine uptake amounted to 0.62 ± 0.22 % ID/g and the kidney uptake was 2.82 ± 0.52 % ID/g. In the data set with A549-PDL1 xenografts [2] (48 h after antibody-TCO 300 μg), this substance showed a liver uptake of 0.96 ± 0.18 % ID/g, a lung uptake of 1.65 ± 0.11 % ID/g, a muscle uptake of 0.31 ± 0.08 % ID/g and a spleen uptake of 0.71 ± 0.12 % ID/g. Also, the stomach uptake with A549-PDL1 xenografts [2] (48 h after antibody-TCO 300 μg) is 0.37 ± 0.06 % ID/g. In the data set on A549-PDL1 xenografts [2] (72 h after antibody-TCO 300 μg), this substance came in with an A549-PDL1 tumor uptake of 0.90 ± 0.23 % ID/g, a blood uptake of 1.48 ± 0.50 % ID/g, a bone uptake of 0.38 ± 0.03 % ID/g and a brain uptake of 0.05 ± 0.01 % ID/g. Also, in the data set with A549-PDL1 xenografts [2] (72 h after antibody-TCO 300 μg), the gall bladder uptake amounted to 0.63 ± 0.21 % ID/g, the heart uptake is 0.74 ± 0.28 % ID/g, the intestine uptake was found to be 0.55 ± 0.15 % ID/g and the kidney uptake is on record as 2.22 ± 0.37 % ID/g. In the data set with A549-PDL1 xenografts [2] (72 h after antibody-TCO 300 μg), the liver uptake was determined as 0.71 ± 0.16 % ID/g, the lung uptake was determined as 0.92 ± 0.06 % ID/g, the muscle uptake was 0.29 ± 0.06 % ID/g and the spleen uptake worked out at 0.81 ± 0.13 % ID/g. Moreover, the stomach uptake in the data set on A549-PDL1 xenografts [2] (72 h after antibody-TCO 300 μg) came to 0.32 ± 0.11 % ID/g. In addition, the “A549-PDL1 tumor uptake (PET)” value in the data set on A549-PDL1 xenografts [3] (24 h interval) is on record as 0.79 ± 0.06 % ID/g. Also, the “A549-PDL1 tumor uptake (PET)” value with A549-PDL1 xenografts [3] (48 h interval) is reported as 0.94 ± 0.16 % ID/g. Moreover, in the data set on A549-PDL1 xenografts [3] (72 h interval), the “A549-PDL1 tumor uptake (PET)” value amounted to 0.41 ± 0.04 % ID/g. Also, the “accumulation in A549-PDL1 tumors under blocking” value in the data set on A549-PDL1 xenografts [3] (co-injection of unmodified anti-PD-L1 antibody or unlabeled tetrazine) is reported as “could be blocked”.
Consider “atezolizumab-TCO: atezolizumab (anti-PD-L1 antibody) modified with TCO-PEG4-NHS Ester, average 8 TCO per antibody”, for which, in the data set on A549-PDL1 xenografts [2] (48 h after antibody-TCO 300 μg), the A549-PDL1 tumor uptake turned out to be 1.65 ± 0.15 % ID/g, the blood uptake worked out at 1.86 ± 0.15 % ID/g and the lung uptake was 1.65 ± 0.11 % ID/g. The “uptake in other organs such as the liver, muscles, bones, and intestines” value with A549-PDL1 xenografts [2] (48 h after atezolizumab-TCO) is recorded as under 0.96 % ID/g.
In the case of “durvalumab pretargeted: pretargeting pair: durvalumab-TCO injected first, [^18F]PEG12-Tz 24-72 h later, ligated in vivo”, in the data set on A549-PDL1 xenografts [2] (24 h after antibody-TCO 300 μg), the A549-PDL1 tumor uptake is reported as 2.52 ± 0.16 % ID/g, the blood uptake stood at 8.80 ± 0.50 % ID/g, the bone uptake worked out at 1.16 ± 0.27 % ID/g and the brain uptake was determined as 0.29 ± 0.07 % ID/g. In the data set with A549-PDL1 xenografts [2] (24 h after antibody-TCO 300 μg), this substance had a gall bladder uptake of 1.29 ± 0.08 % ID/g, a heart uptake of 2.66 ± 0.49 % ID/g, an intestine uptake of 0.54 ± 0.14 % ID/g and a kidney uptake of 3.12 ± 0.31 % ID/g. Moreover, in the data set with A549-PDL1 xenografts [2] (24 h after antibody-TCO 300 μg), the liver uptake is 1.93 ± 0.59 % ID/g, the lung uptake is on record as 7.06 ± 1.90 % ID/g, the muscle uptake was 0.72 ± 0.10 % ID/g and the spleen uptake was found to be 1.27 ± 0.22 % ID/g. In the data set with A549-PDL1 xenografts [2] (24 h after antibody-TCO 300 μg), the stomach uptake is recorded as 0.50 ± 0.06 % ID/g, the tumor/blood is recorded as 0.29 ± 0.04 and the tumor/muscle was found to be 3.51 ± 0.75. In the data set with A549-PDL1 xenografts [2] (48 h after antibody-TCO 300 μg), this substance showed an A549-PDL1 tumor uptake of 1.91 ± 0.38 % ID/g, a blood uptake of 6.08 ± 1.82 % ID/g, a bone uptake of 0.98 ± 0.26 % ID/g and a brain uptake of 0.16 ± 0.04 % ID/g. For the same substance, in the data set on A549-PDL1 xenografts [2] (48 h after antibody-TCO 300 μg), the gall bladder uptake is given as 1.11 ± 0.35 % ID/g, the heart uptake turned out to be 1.57 ± 0.27 % ID/g, the intestine uptake came to 0.40 ± 0.07 % ID/g and the kidney uptake was 2.68 ± 0.46 % ID/g. Further, in the data set on A549-PDL1 xenografts [2] (48 h after antibody-TCO 300 μg), the liver uptake is 1.19 ± 0.23 % ID/g, the lung uptake was 3.19 ± 1.02 % ID/g, the muscle uptake was 0.56 ± 0.20 % ID/g and the spleen uptake worked out at 0.48 ± 0.34 % ID/g. In the data set on A549-PDL1 xenografts [2] (48 h after antibody-TCO 300 μg), this substance gave a stomach uptake of 0.33 ± 0.09 % ID/g, a tumor/blood of 0.31 ± 0.07 and a tumor/muscle of 3.39 ± 0.46. Also, in the data set with A549-PDL1 xenografts [2] (72 h after antibody-TCO 300 μg), the A549-PDL1 tumor uptake is 1.60 ± 0.23 % ID/g, the blood uptake is listed as 5.29 ± 0.50 % ID/g, the bone uptake amounted to 0.53 ± 0.04 % ID/g and the brain uptake is 0.14 ± 0.01 % ID/g. In the data set on A549-PDL1 xenografts [2] (72 h after antibody-TCO 300 μg), this substance returned a gall bladder uptake of 0.99 ± 0.22 % ID/g, a heart uptake of 1.40 ± 0.28 % ID/g, an intestine uptake of 0.51 ± 0.15 % ID/g and a kidney uptake of 2.27 ± 0.37 % ID/g. In the data set with A549-PDL1 xenografts [2] (72 h after antibody-TCO 300 μg), this substance yielded a liver uptake of 1.01 ± 0.16 % ID/g, a lung uptake of 2.01 ± 0.06 % ID/g, a muscle uptake of 0.43 ± 0.06 % ID/g and a spleen uptake of 0.62 ± 0.13 % ID/g. In the data set with A549-PDL1 xenografts [2] (72 h after antibody-TCO 300 μg), this substance came in with a stomach uptake of 0.75 ± 0.28 % ID/g, a tumor/blood of 0.30 ± 0.02 and a tumor/muscle of 3.68 ± 0.98.
Consider “durvalumab-TCO: durvalumab (anti-PD-L1 antibody) modified with TCO-PEG4-NHS Ester, average 12 TCO per antibody”, for which, in the data set with A549-PDL1 xenografts [2] (24 h after antibody-TCO 300 μg), the A549-PDL1 tumor uptake amounted to 2.52 ± 0.16 % ID/g, the blood uptake came out at 8.80 ± 0.50 % ID/g, the lung uptake is listed as 7.06 ± 1.90 % ID/g and the tumor/blood is listed as 0.29. This substance also yielded a tumor/muscle in the data set with A549-PDL1 xenografts [2] (24 h after antibody-TCO 300 μg) of 3.51. The same substance showed an A549-PDL1 tumor uptake in the data set on A549-PDL1 xenografts [2] (48 h after antibody-TCO 300 μg) of 1.91 ± 0.38 % ID/g. This substance registered an A549-PDL1 tumor uptake with A549-PDL1 xenografts [2] (72 h after antibody-TCO 300 μg) of 1.60 ± 0.23 % ID/g.
